Bioassay records: PubChem BioAssay, several laboratories
Arr AP2 block = human beta-arrestin and AP2 interaction inhibition | FITC-arrestin peptide / GST-AP2 beads, flow cytometry; AP2 beta2 appendage carries R879A mutation | inhibition, % at 10 µM | 340,000 compounds, 0.31% hits;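 active = inhibition above a set limit, near 3 SD of compounds lacking own fluorescence, cut at about 54% in these data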
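Measured by: flow cytometry, FL1 (488/535 nm); Material: AP2 appendage R879A on GSH beads; Evaluation: percent response; Timing: pre-incubation 12 min, peptide binding 1 h, room temperature; Also added: 50 nM FITC-arrestin peptide; Medium: PBS with 0.05% Tween 20 and 0.1% BSA.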
Exocytosis inh = lytic granule exocytosis inhibition; inhibition, % at 10 µM; 360,000 compounds, 0.66% hits; TALL-104 LAMP-1 surface exposure, flow cytometry; cells stimulated with thapsigargin and PMA;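 active = inhibition above about 55%, limit read from the data; inconclusive = no clear call, values can overlap the other calls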
Myeloid diff 2 = compounds promoting myeloid differentiation | ER-HoxA9 myeloid progenitors, lysozyme-GFP differentiation, flow cytometry | 360,000 compounds, 1% hits | calls only at 10 µM;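 active = normalized GFP-positive differentiation at or above the plate's own cutoff, the solvent-only control mean plus 3 SD; inconclusive = no clear call, values can overlap the other calls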;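 also: cells exposed to compound for four days before flow analysis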
NRP1-CendR mod = modulators of CendR peptide binding to human neuropilin-1; AID 602438; inhibition, % at 25 µM; 360,000 compounds, 0.85% hits; FAM-RPARPAR peptide binding to NRP-1, fluorescence polarization;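 active = inhibition or corrected inhibition above about 18%, plus a signal ratio from 0.5 to 1.5, limit read from the data, passing the limit was not always enough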
Target sequence (O14786 whole entry, looked up): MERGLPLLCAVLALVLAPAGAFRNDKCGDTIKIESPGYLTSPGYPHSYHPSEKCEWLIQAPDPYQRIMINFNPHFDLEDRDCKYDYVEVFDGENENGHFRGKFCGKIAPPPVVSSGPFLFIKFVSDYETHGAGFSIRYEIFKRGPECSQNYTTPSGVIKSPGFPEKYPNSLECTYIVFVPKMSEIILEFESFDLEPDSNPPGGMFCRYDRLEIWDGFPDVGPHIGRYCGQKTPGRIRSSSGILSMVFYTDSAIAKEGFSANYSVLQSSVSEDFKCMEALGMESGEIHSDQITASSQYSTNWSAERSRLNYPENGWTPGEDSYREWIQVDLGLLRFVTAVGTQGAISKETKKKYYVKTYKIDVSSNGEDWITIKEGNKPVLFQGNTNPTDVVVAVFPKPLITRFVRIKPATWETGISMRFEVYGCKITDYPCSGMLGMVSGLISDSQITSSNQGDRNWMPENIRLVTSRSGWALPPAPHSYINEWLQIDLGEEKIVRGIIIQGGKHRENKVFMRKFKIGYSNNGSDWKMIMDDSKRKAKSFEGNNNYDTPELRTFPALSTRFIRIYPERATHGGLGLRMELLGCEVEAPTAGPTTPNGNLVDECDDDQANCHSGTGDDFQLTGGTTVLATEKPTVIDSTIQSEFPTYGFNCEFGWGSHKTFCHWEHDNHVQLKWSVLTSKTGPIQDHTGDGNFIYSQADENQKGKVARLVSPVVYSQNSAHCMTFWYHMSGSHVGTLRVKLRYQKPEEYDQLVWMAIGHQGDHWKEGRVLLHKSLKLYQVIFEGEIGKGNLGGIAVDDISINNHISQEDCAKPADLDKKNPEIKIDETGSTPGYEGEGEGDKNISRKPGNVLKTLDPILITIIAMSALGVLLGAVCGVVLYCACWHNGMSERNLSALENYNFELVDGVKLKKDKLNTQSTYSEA
ABCB6 inh 2 = human ABCB6 transporter inhibition; AID 602162; Q9NP58; K562-ABCB6 porphyrin accumulation, flow cytometry, 1 h; active compounds read low; 360,000 compounds, 0.19% hits; fluorescence ratio to DMSO, % at 10 µM;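 active = fluorescence ratio to DMSO below 75%, the collection mean minus 3 SD; inconclusive = too few cells collected in the well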;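 also: signal is porphyrin accumulated inside mitochondria; lower ratio means ABCB6 inhibition with less porphyrin fluorescence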
ATG4B inhibitor = blocks human ATG4B protease cleavage of LC3 substrate | Q9Y4P1 | ATG4B cleavage of LC3-PLA2, NBD-HPC fluorescence, 1 h | inhibition, % at 8.33 µM | 340,000 compounds, 0.51% hits; in the data active = inhibition above about 40%
Arr AP2 CP1 = inhibitors of human beta-arrestin and AP2 interaction | 1,300 compounds, 2% hits | inhibition, % at 10 µM | shares compounds with Arr AP2 block | GST-AP2 beads, FITC arrestin peptide binding, flow cytometry; GST-fused beta2-adaptin appendage, R879A mutant;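 active = inhibition above a set limit, roughly 3 SD of non-fluorescent compound noise, cut at about 38% in these data; inactive = inhibition at or below that limit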;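 also: loss of bead fluorescence from 50 nM FITC arrestin peptide bound to appendage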
GST-FITC bead = GST-GSH bead binding interference, counter-screen. shares compounds with Arr AP2 block. GST-fluorescein binding to GSH beads, fluorescence. inhibition, % at 10 µM. 1,300 compounds, 2% hits. AID 588338;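 active = inhibition above 50%, about 3 SD of the inhibition seen with non-fluorescent compounds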;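 also: fluorescein maleimide labelled GST captured on 4 micron glutathione beads; higher means more loss of bead fluorescence from quenching or blocked binding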
Numbers stand for hits; . = inactive; ? = inconclusive; / = no result given. Rows were chosen to be rich in hits. Some 3.3% of all compounds tested hit in one or more screens of this group.

SMILES	Arr AP2 block	Exocytosis inh	Myeloid diff 2	NRP1-CendR mod	ABCB6 inh 2	ATG4B inhibitor	Arr AP2 CP1	GST-FITC bead
COc1ccc(OC)c(NC(=O)c2ccc(CN(c3cc(Cl)ccc3C)S(=O)(=O)c3ccccc3)cc2)c1	82.1	.	.	.	.	.	.	.
O=C(COC(=O)Cc1ccc(Cl)cc1)NCc1ccc(Cl)cc1	/	.	.	.	.	/	/	/
CN(C)c1ccc(N=c2sc3ccccc3n2C)cc1	62.9	.	.	.	.	.	.	.
COc1ccc(NC(=O)/C(=C/c2cccnc2)NC(=O)c2cccs2)cc1	66	.	.	.	.	.	.	.
COCCN(C(=O)CCCC(=O)Nc1ccccn1)C(C(=O)NC1CCCCC1)c1ccc(C)cc1 (centres undefined)	100.5	.	.	.	.	.	.	.
Cc1ccc(NC(=O)CNC2CCCCC2)cc1Cl	.	?	.	.	.	.	/	/
Cc1ccc(C)n1-c1ccc(N(C)C)cc1	.	.	.	.	.	.	/	/
CCCS(=O)(=O)N1CCCC(C(=O)NCC2CCCO2)C1 (centres undefined)	80.3	.	.	.	.	.	.	.
Nc1ccc(Nc2ccccc2)c(Cl)c1	71	.	?	.	.	.	.	.
COc1cc(C)ccc1OCC(=O)Nc1ccc2c(c1)OCO2	.	.	.	.	.	.	.	.
O=C(c1ccc(Oc2ccccc2)cc1)C1CCCN(C(=O)c2cnccn2)C1 (centres undefined)	.	.	.	.	.	.	/	/
O=C1Nc2ccc(NS(=O)(=O)c3cccs3)c3cccc1c23	96.3	.	.	.	.	.	.	.
CCCc1ccccc1OCCNC(=O)c1cc(=O)n(C)c(=O)n1C	59.7	.	.	.	.	.	.	.
Cc1[nH]c2ccc(C(=O)OC(C)C(=O)N(C)c3ccccc3)cc2c1C (centres undefined)	.	.	.	.	.	.	/	/
COc1ccc(S(=O)(=O)NCc2cc(=O)n(C)c(=O)n2C)cc1F	.	.	.	.	.	.	/	/
Cn1nc(C(=O)NC2CCCC2)c2ccccc2c1=O	69.4	.	.	.	.	.	.	.
O=S1(=O)N=C(N(CCO)/N=C/c2ccccc2)c2ccccc21	60	.	.	.	.	.	.	.
O=C(c1ccnc(Cl)c1)N1CCCC(N2CCN(c3ccccc3F)CC2)C1 (centres undefined)	63.4	.	.	.	.	.	.	.
O=C(O)c1sc(C(=O)O)c(-c2ccccc2)c1-c1ccccc1	/	.	.	.	.	/	/	/
CC(C)(C)c1ccccc1OCC(=O)NCc1ccccc1	64	.	.	.	.	.	.	.
CC/C(=N\N=C1\SC(C)C(=O)N1Cc1ccco1)c1ccccc1 (centres undefined)	59.3	.	.	.	.	.	.	.
CC1=C(C(=O)N(C(C)C)C(C)C)CC(CC(=O)NC(c2ccccc2)c2ccccc2)C(=O)N1Cc1ccc(F)cc1 (centres undefined)	/	.	.	.	.	/	/	/
COc1ccc(CCn2c(O)cc3nn(-c4nc5ccccc5s4)c(=O)c-3c2C)cc1	.	.	.	.	.	.	/	/
CC(C)Oc1ccc(F)cc1-c1cc(C(=O)Nc2ccccc2)[nH]n1	/	.	.	.	.	/	/	/
Cc1c(Cl)cccc1NC(=O)Nc1ccc(C(N)=O)cc1	104.5	.	.	.	.	.	.	.
SMILES	Arr AP2 block	Exocytosis inh	Myeloid diff 2	NRP1-CendR mod	ABCB6 inh 2	ATG4B inhibitor	Arr AP2 CP1	GST-FITC bead
COCCCN1C(=O)C(CC(=O)NCCN2CCOCC2)CC(C(=O)N2CCCCCC2)=C1C (centres undefined)	/	.	.	.	.	/	/	/
CCN(CC)c1ccc(Nc2nc(N3CCOCC3)c3ccccc3n2)cc1	59.1	.	.	.	.	.	.	.
CCCCC(=O)N(C)c1c(C)nc2ccc(C(=O)N(CC)CCN(C)C)cn12	/	.	.	.	.	/	/	/
Cc1cccc(/C=C/c2onc(C)c2S(=O)(=O)N2CCC(C(=O)N3CCCCC3)CC2)c1	54.9	.	.	.	.	.	.	.
CCOc1ccccc1OCCCC(=O)NNC(=O)c1cc(C)oc1C	.	.	.	.	.	.	/	/
COc1cc(NC(=O)COc2ccccc2)c(OC)cc1NC(C)=O	60	.	.	.	.	.	.	.
Cc1nn(CC(=O)N(C)C2(C#N)CCCCC2)c(C)c1[N+](=O)[O-]	.	.	.	.	.	.	/	/
O=C(O)c1cc2c([nH]c1=O)CCCC2	.	.	.	.	.	.	/	/
Cn1c(N)c(C(=O)COC(=O)c2ccccc2C(F)(F)F)c(=O)n(C)c1=O	.	.	.	.	.	.	.	.
CC(C)NC(=O)N(C)C[C@H]1Oc2c(cccc2N(C)C)C(=O)N([C@H](C)CO)C[C@@H]1C	.	.	.	.	.	.	/	/
COc1cc(S(=O)(=O)N2CCn3cccc3C2C)ccc1NC(C)=O (centres undefined)	.	.	.	.	.	.	/	/
CC(C)c1nnc(NC(=O)Cc2ccccc2[N+](=O)[O-])s1	58.1	.	.	.	.	.	.	.
Cc1cc(NC(=O)COC(=O)CCS(=O)(=O)c2cc(Cl)ccc2Cl)no1	57.5	.	.	.	.	.	.	.
CCN(CC)S(=O)(=O)c1cc(C(=O)OC)ccc1Cl	.	.	.	.	.	.	/	/
Cc1cccc(-n2c(O)c(C=Nc3ccccc3-c3n[nH]c(=S)[nH]c3=O)c3ccccc3c2=O)n1	.	.	.	.	.	.	/	/
CC(=O)c1ccc(OCCCC(=O)Nc2ccc3c(c2)OCCO3)cc1	.	.	.	.	.	.	.	.
Cc1cc(/C=C2/NC(=O)N(Cc3ccccc3F)C2=O)c(C)n1-c1ccccn1	87.7	.	.	.	.	.	.	72.2
CCOC(=O)CSc1nc2cc(C(=O)NCC3CCCO3)ccc2c(=O)n1Cc1ccco1 (centres undefined)	.	.	.	.	.	.	/	/
CCOC(=O)CSc1nc(C)c2cccc(C)c2n1	.	.	.	.	.	.	/	/
Cn1c(=O)[nH]c(=O)c2c1nc(N1CCCCCC1)n2Cc1cccc2ccccc12	100	.	.	.	.	.	.	.
O=C1CC[C@@H]2CC3(C[C@@H]4CCN1[C@H]24)Nc1ccccc1NC3=NC1CCCCC1 (some centres undefined)	.	.	.	.	.	.	/	/
Cn1c(N)c(C(=O)COC(=O)c2ccccn2)c(=O)n(C)c1=O	.	.	.	.	.	.	.	.
